Measured values: ChEMBL document CHEMBL4033605 (J Nat Prod, 2017)
pIC50: −log10 of the molar value. Calls of active or inactive are those of the source. No cut-off for these calls is given here. Where a SMILES comes first, the peptide text is derived from it.

What was measured:
[1] = Cytotoxic activity against human U251N cells assessed as zone diffusion inhibition by measuring distance to perimeter (diffusion distance units) at 36 umol by disk diffusion soft agar colony inhibition assay (reference value: 0 unit); assay type: functional
PANC-1 = test: Cytotoxic activity against human PANC1 cells assessed as zone diffusion inhibition by measuring distance to perimeter (diffusion distance units) at 36 umol by disk diffusion soft agar colony inhibition assay (reference value: 0 unit); assay type: functional
[2] = Cytotoxic activity against human H116 cells assessed as zone diffusion inhibition by measuring distance to perimeter (diffusion distance units) at 36 umol by disk diffusion soft agar colony inhibition assay (reference value: 0 unit); assay type: functional
[3] = biological target: Dipeptidyl peptidase 4 (Homo sapiens) (UniProt P27487); test: Inhibition of human recombinant DPP4 at 10 uM using H-Gly-Pro AMC substrate incubated for 30 mins by spectrophotometry
Sequence of Dipeptidyl peptidase 4 (Homo sapiens) (P27487 whole entry, looked up, the tested form may be a part): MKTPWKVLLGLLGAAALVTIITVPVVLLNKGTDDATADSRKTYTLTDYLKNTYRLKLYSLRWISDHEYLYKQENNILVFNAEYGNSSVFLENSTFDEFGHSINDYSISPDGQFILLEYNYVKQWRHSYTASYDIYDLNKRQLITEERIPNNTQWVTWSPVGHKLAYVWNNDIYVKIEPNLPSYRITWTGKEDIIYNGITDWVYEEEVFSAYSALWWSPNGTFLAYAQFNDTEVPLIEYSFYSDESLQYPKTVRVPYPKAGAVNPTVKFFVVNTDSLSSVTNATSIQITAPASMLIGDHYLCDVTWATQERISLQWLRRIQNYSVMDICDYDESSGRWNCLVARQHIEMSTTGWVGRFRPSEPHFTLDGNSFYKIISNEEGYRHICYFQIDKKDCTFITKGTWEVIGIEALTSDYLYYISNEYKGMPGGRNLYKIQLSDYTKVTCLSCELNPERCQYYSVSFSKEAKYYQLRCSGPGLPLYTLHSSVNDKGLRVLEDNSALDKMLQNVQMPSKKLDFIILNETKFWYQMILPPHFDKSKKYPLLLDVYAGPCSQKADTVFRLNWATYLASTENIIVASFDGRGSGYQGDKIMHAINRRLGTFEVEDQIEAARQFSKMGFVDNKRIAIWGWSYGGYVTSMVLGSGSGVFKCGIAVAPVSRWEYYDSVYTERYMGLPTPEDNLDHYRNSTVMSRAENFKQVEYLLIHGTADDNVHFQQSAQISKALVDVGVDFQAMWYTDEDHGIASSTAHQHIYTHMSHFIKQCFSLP
How it was run: (§1)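 Human recombinant DPP4 was assayed in 20 mM Tris-HCl pH 8.0 with 100 mM NaCl and 1 mM EDTA. Compound in DMSO was tested at 10 µM final, with three-fold serial dilutions down to 1.5 nM. H-Gly-Pro-AMC substrate was added as a 200 µM solution. After 30 min at 37 °C, fluorescence was read at excitation 355 and emission 455 nm. Background wells had no enzyme. All conditions were run in triplicate.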

HCT-116 = test: Cytotoxic activity against human HCT116 cells incubated for 48 hrs by MTT assay; assay type: functional, cell-based; settings: HCT-116, 48 h
MCF7 [4] = test: Cytotoxic activity against human MCF7 cells assessed as zone diffusion inhibition by measuring distance to perimeter (diffusion distance units) at 9 umol by disk diffusion soft agar colony inhibition assay (reference value: 0 unit); assay type: functional
LNCaP [5] = test: Cytotoxic activity against human LNCAP cells assessed as zone diffusion inhibition by measuring distance to perimeter (diffusion distance units) at 36 umol by disk diffusion soft agar colony inhibition assay (reference value: 0 unit); assay type: functional
CCRF-CEM [6] = test: Cytotoxic activity against human CEM cells assessed as zone diffusion inhibition by measuring distance to perimeter (diffusion distance units) at 9 umol by disk diffusion soft agar colony inhibition assay (reference value: 0 unit); assay type: functional
MCF7 [7] = test: Cytotoxic activity against human MCF7 cells assessed as zone diffusion inhibition by measuring distance to perimeter (diffusion distance units) at 36 umol by disk diffusion soft agar colony inhibition assay (reference value: 0 unit); assay type: functional
[8] = Cytotoxic activity against human H125 cells assessed as zone diffusion inhibition by measuring distance to perimeter (diffusion distance units) at 9 umol by disk diffusion soft agar colony inhibition assay (reference value: 0 unit); assay type: functional
LNCaP [9] = test: Cytotoxic activity against human LNCAP cells assessed as zone diffusion inhibition by measuring distance to perimeter (diffusion distance units) at 9 umol by disk diffusion soft agar colony inhibition assay (reference value: 0 unit); assay type: functional
CFU-GM [10] = test: Cytotoxic activity against human CFU-GM cells assessed as zone diffusion inhibition by measuring distance to perimeter (diffusion distance units) at 9 umol by disk diffusion soft agar colony inhibition assay (reference value: 0 unit); assay type: functional
[11] = biological target: Dipeptidyl peptidase 4 (Homo sapiens) (UniProt P27487); test: Inhibition of human recombinant DPP4 at <3.33 uM using H-Gly-Pro AMC substrate incubated for 30 mins by spectrophotometry; how it was run: as §1
[12] = Cytotoxic activity against human H125 cells assessed as zone diffusion inhibition by measuring distance to perimeter (diffusion distance units) at 36 umol by disk diffusion soft agar colony inhibition assay (reference value: 0 unit); assay type: functional
CFU-GM [13] = test: Cytotoxic activity against human CFU-GM cells assessed as zone diffusion inhibition by measuring distance to perimeter (diffusion distance units) at 36 umol by disk diffusion soft agar colony inhibition assay (reference value: 0 unit); assay type: functional
OVCAR-5 = test: Cytotoxic activity against human OVCAR5 cells assessed as zone diffusion inhibition by measuring distance to perimeter (diffusion distance units) at 36 umol by disk diffusion soft agar colony inhibition assay (reference value: 0 unit); assay type: functional
CCRF-CEM [14] = test: Cytotoxic activity against human CEM cells assessed as zone diffusion inhibition by measuring distance to perimeter (diffusion distance units) at 36 umol by disk diffusion soft agar colony inhibition assay (reference value: 0 unit); assay type: functional
[15] = Cytotoxic activity against human H116 cells assessed as zone diffusion inhibition by measuring distance to perimeter (diffusion distance units) at 9 umol by disk diffusion soft agar colony inhibition assay (reference value: 0 unit); assay type: functional
[16] = Cytotoxic activity against human U251N cells assessed as zone diffusion inhibition by measuring distance to perimeter (diffusion distance units) at 9 umol by disk diffusion soft agar colony inhibition assay (reference value: 0 unit); assay type: functional
NCI-H460 = test: Cytotoxic activity against human H460 cells incubated for 48 hrs by MTT assay; assay type: functional, cell-based; settings: NCI-H460, 48 h

inhibition [3]	inhibition [11]	Structure (SMILES)	inhibition zone (IZ) [1]	inhibition zone (IZ) (PANC-1)	inhibition zone (IZ) [2]	pIC50 (HCT-116)	inhibition zone (IZ) (MCF7 [4])	inhibition zone (IZ) (LNCaP [5])	inhibition zone (IZ) (CCRF-CEM [6])	inhibition zone (IZ) (MCF7 [7])	inhibition zone (IZ) [8]	inhibition zone (IZ) (LNCaP [9])	inhibition zone (IZ) (CFU-GM [10])	inhibition zone (IZ) [12]	inhibition zone (IZ) (CFU-GM [13])	inhibition zone (IZ) (OVCAR-5)	inhibition zone (IZ) (CCRF-CEM [14])	inhibition zone (IZ) [15]	inhibition zone (IZ) [16]	pIC50 (NCI-H460)
15.7%	inactive	CC[C@H](C)[C@@H]1NC(=O)[C@@H]2CCCN2C(=O)[C@H](Cc2ccccc2)NC(=O)[C@H](C(C)C)NC(=O)[C@H](CC(C)C)NC(=O)[C@@H]2CCCN2C(=O)[C@@H]2CCCN2C(=O)[C@H](Cc2ccccc2)NC1=O (cyclo(LVFPIFPP))	500 U	200 U	600 U	> 5.00	300 U	500 U	350 U	500 U	300 U	300 U	400 U	550 U	700 U	200 U	600 U	200 U	300 U	
		COc1cccc2c1C(=O)c1c(O)c3c(c(O)c1C2=O)C[C@@](O)(C(=O)CO)C[C@@H]3O[C@H]1C[C@H](N)[C@H](O)[C@H](C)O1 [DOXORUBICIN]																		6.70
